The test system of series [1] is SK-BR-3. Nature of the series: Antiproliferative activity against SKBR3 cells upto 100 uM. As to conditions: Homo sapiens. The format is functional, cell-based. Summed up:
(§1)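 MCF-7 and SkBr3 cells incubated with compound over a range of concentrations up to 100 µM. Viable cells quantitated by MTS/PMS assay. Triplicate wells per experiment, three independent experiments; IC50 from dose–response, values as means ± SE.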

Series [2] has as its system Cortical neurone. Kind of series: Inhibition of beta-amyloid (25-35)-induced toxicity in embryonic rat brain primary cortical neurons after 48 hrs. In kind it is functional, tissue-based. An outline of the steps: (§2)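 Primary cortical neurons pretreated with compound at a series of concentrations, then challenged with Aβ25–35 (10 µM), or Aβ1–42 in fewer cultures. Neurons labelled with calcein-AM (live) and propidium iodide (dead) and counted in several fields by fluorescence microscopy. EC50 taken from percentage survival.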

Series [3] has as its system LNCaP. Nature of the series: Degradation of Hsp90 client protein AKT in LNCap cells upto 1 uM. In kind it is functional, cell-based. The following applies: Homo sapiens. An outline of the steps:
(§3)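 LNCaP prostate cancer cells, which carry a mutated androgen receptor, exposed to compound from 10 nM upward. Hsp90 induction and loss of client proteins AR and AKT assessed.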

Series [4] relates to Cerebral cortex neuron. Nature of the series: Increase in Hsp70 level in rat primary cortical neurons at 0.2 uM after 48 hrs. In kind it is functional, cell-based. An outline of the steps: (§4)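 Primary cortical neurons incubated 48 h with compound, concentrations from 1 nM to 10 µM. Hsp70 levels measured against DMSO controls.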
Series [5] deals with MCF7. Nature of the series: Antiproliferative activity against MCF7 cells upto 100 uM. The format is functional, cell-based. The following applies: Homo sapiens. Summed up: as §1
Series [6] relates to LNCaP. Kind of series: Degradation of Hsp90 client protein androgen receptor in LNCap cells upto 1 uM. In kind it is functional, cell-based. As to conditions: Homo sapiens. Summed up:
as §3

In series [7] the test system is Cerebral cortex neuron. Nature of the series: Increase in Hsp70 level in rat primary cortical neurons at 1 nM after 48 hrs relative to control. In kind it is functional, cell-based. Summed up:
as §4

The next series concerns BMEC. Kind of series: Permeability across BMECs. In kind it is ADME, cell-based, Bos taurus. The following applies: cattle, TDE = time-dependent effect. Summed up: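 Primary bovine BMEC monolayers mounted in a side-by-side diffusion chamber. Compound in the receiving chamber sampled over time, up to 90 min.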
Series [8] has as its system Cortical neurone. Nature of the series: Inhibition of beta-amyloid (1-42)-induced toxicity in embryonic rat brain primary cortical neurons after 48 hrs. The format is functional, tissue-based. Summed up: as §2
Series [9] in a line: Cytotoxicity against rat neuronal cells at 10 uM after 72 hrs. The format is cell-based. The following applies: neuron. Summed up:
(§5)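 Neuronal cultures given compound alone (10 µM) or DMSO vehicle. Viability read at 24 h and after 72 h. Percentage surviving neurons taken from three separate experiments, mean ± SE.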

Series [10] has as its system LNCaP. Nature of the series: Induction of Hsp90 protein in LNCap cells expressing mutated androgen receptor at 10 nM. In kind it is functional, cell-based. The following applies: Homo sapiens. Summed up:
as §3

Series [11] deals with SK-BR-3. Kind of series: Antiproliferative activity against SKBR3 cells. In kind it is functional, cell-based. As to conditions: Homo sapiens. Summed up:
as §1

The nature of series [12]: Cytotoxicity against rat neuronal cells at 10 uM after 24 hrs. The following applies: neuron. In kind it is cell-based. An outline of the steps: as §5
Series [13] has as its system MCF7. Nature of the series: Antiproliferative activity against MCF7 cells. The format is functional, cell-based. As to conditions: Homo sapiens. Summed up: as §1

Active and inactive are the calls of the source. No cut-off for these calls is given here.

With `CO[C@H]1[C@H](O)[C@@H](O)[C@H](Oc2ccc3cc(NC(C)=O)c(=O)oc3c2)OC1(C)C`, the result in the series with SK-BR-3 [1], with LNCaP [3], in the series with MCF7 [5] and with LNCaP [6] was inactive. For the same compound, the result with Cortical neurone [2], with Cerebral cortex neuron [4], with Cerebral cortex neuron [7], in the series with Cortical neurone [8] and with LNCaP [10] was Active. Moreover, the Activity entry with BMEC is on record as “tde”; in [9], “Not Active”.

On to `COC1=C2C[C@@H](C)C[C@H](OC)[C@H](O)[C@@H](C)/C=C(\C)[C@H](OC(N)=O)[C@@H](OC)/C=C\C=C(/C)C(=O)NC(=CC1=O)C2=O` [GELDANAMYCIN], for which the figures for the Activity entry (with SK-BR-3 [11]; in series [12]; with MCF7 [13]) were “Dose-dependent effect”, “Active” and “Dose-dependent effect”, respectively.

These data come from ChEMBL document CHEMBL1148860, “A non-toxic Hsp90 inhibitor protects neurons from Abeta-induced toxicity” (Bioorg Med Chem Lett, 2007).
